Experimental data collected from several papers.
Lines come from different studies, so protocols differ.
Sample: plasma

Compound | test system | conditions | AUC(0-t)
CCCCCCCCCC(=O)N[C@@H](Cc1c[nH]c2ccccc12)C(=O)N[C@H](CC(N)=O)C(=O)N[C@@H](CC(=O)O)C(=O)N[C@@H]1C(=O)NCC(=O)N[C@@H](CCCN)C(=O)N[C@@H](CC(=O)O)C(=O)N[C@H](C)C(=O)N[C@@H](CC(=O)O)C(=O)NCC(=O)N[C@H](CO)C(=O)N[C@@H]([C@H](C)CC(=O)O)C(=O)N[C@@H](CC(=O)c2ccccc2N)C(=O)O[C@@H]1C | male Wistar rat | subcutaneous, 125 mg/kg, single dose | 2450 µg·h/mL
COc1ccc(-c2coc3cc(O)cc(O)c3c2=O)cc1 | rat | intravenous, 2 mg/kg | 0.637 µg·h/mL
CCOc1c([C@H](C)n2nc(C)c3c(N)ncnc32)cc(Cl)c(F)c1[C@@H]1CNC(=O)C1 | male Sprague-Dawley rat | oral, 2 mg/kg, single dose | 4.58 µg·h/mL
C[C@H]1Oc2cc(cnc2N)-c2c(nn(C)c2C#N)CN(C)C(=O)c2ccc(F)cc21 | male Sprague-Dawley rat | oral, 50 mg/kg, single dose | 24.8 µg·h/mL
Nc1ccn([C@@H]2O[C@H](CO)[C@@H](O)C2(F)F)c(=O)n1 | male Sprague-Dawley rat | intraperitoneal, 5 mg/kg | 22.9 µg·h/mL
COc1ccc(N(Cc2csc(-c3ccccc3)n2)C(=O)CCCCCC(=O)NO)cc1 | female Sprague-Dawley rat | intravenous, 5 mg/kg | 0.0299 µg·h/mL
COc1cc(-c2cc(C(C)=O)n3ccccc23)c(OC)cc1Cn1ccnc1 | male Sprague-Dawley rat | oral, 5 mg/kg | 2.15 µg·h/mL
COc1nc(-c2cccc(-c3ccccc3)c2C)ccc1CNCCNC(=O)CCCCCCCCCCC(=O)N1CCN(CCNC(=O)c2cc3c(=O)n4cccc(C)c4nc3n(CCc3cccs3)c2=N)CC1 | male Sprague-Dawley rat | oral, 40 mg/kg | 0.257 µg·h/mL
CNC(=O)c1cc(Oc2ccc(NC(=O)Nc3ccc(Cl)c(C(F)(F)F)c3)cc2)ccn1 | male Sprague-Dawley rat | oral, 100 mg/kg, single dose | 17.7 µg·h/mL
Cn1c(=O)c2[nH]cnc2n(C)c1=O | male Sprague-Dawley rat | intravenous, 22.5 mg/kg | 53.8 µg·h/mL
C[C@H]1[C@@H](O)O[C@@H]2O[C@@]3(C)CC[C@H]4[C@H](C)CC[C@@H]1[C@@]24OO3 | male Sprague-Dawley rat | oral, 10 mg/kg | 0.234 µg·h/mL
Cc1ccc2c(c1)C(=O)[C@]1(O)CCN(c3ccc4nc(C)ccc4c3)C1=N2.Cl | female rat | subcutaneous, 40 mg/kg, multiple doses, once daily | 17 µM·h
CONC(=O)c1cccc2c1cc(C)n2-c1nc2c(c(NCc3ccccc3)n1)CCCN2 | male Sprague-Dawley rat | oral, 10 mg/kg, single dose | 0.0238 µg·h/mL
CC[C@@H]([C@H](C)O)n1ncn(-c2ccc(N3CCN(c4ccc(OC[C@@H]5CO[C@@](Cn6cncn6)(c6ccc(F)cc6F)C5)cc4)CC3)cc2)c1=O | Sprague-Dawley rat | oral, 40 mg/kg | 6.55 µg·h/mL
CCCCC(=O)Nc1ccc(-c2ccc3ncn(CCC)c(=O)c3c2)cn1 | male rat | intravenous, 2.5 mg/kg | 2.56 µg·h/mL
O=C1CCC(N2Cc3cc(C4CCN(Cc5ccccc5)CC4)ccc3C2=O)C(=O)N1 (stereo not shown) | male Sprague-Dawley rat | intravenous, 1 mg/kg | 0.309 µg·h/mL
